Data as given in ChEMBL document CHEMBL1132108, “Design, synthesis, and activity of a series of pyrrolidine-3-carboxylic acid-based, highly specific, orally active ET(B) antagonists containing a diphenylmethylamine acetamide side chain” (J Med Chem, 1999).

Key:
[1] = target: T1, Endothelin receptor type B (Homo sapiens, UniProt P24530); assay: Binding ability determined by the displacement of [125 I]ET-3 from the human Endothelin B receptor
T1 sequence (P24530 whole entry): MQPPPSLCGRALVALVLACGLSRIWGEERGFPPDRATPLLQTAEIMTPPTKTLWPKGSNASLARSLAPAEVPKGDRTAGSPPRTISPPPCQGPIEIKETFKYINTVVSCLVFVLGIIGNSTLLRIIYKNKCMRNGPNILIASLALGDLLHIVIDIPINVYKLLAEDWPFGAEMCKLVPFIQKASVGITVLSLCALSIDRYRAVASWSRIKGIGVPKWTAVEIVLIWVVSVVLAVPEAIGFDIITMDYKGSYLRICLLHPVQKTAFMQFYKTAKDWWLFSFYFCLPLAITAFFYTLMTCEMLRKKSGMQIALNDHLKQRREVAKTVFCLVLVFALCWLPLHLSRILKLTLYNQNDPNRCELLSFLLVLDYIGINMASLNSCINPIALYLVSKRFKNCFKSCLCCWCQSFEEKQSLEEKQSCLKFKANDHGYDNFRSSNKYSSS

Endothelin-1 receptor = target: T2, Endothelin-1 receptor (Homo sapiens, UniProt P25101); assay: Binding ability determined by the displacement of [125I]ET1 from the human endothelin A receptor
T2 sequence (P25101 whole entry): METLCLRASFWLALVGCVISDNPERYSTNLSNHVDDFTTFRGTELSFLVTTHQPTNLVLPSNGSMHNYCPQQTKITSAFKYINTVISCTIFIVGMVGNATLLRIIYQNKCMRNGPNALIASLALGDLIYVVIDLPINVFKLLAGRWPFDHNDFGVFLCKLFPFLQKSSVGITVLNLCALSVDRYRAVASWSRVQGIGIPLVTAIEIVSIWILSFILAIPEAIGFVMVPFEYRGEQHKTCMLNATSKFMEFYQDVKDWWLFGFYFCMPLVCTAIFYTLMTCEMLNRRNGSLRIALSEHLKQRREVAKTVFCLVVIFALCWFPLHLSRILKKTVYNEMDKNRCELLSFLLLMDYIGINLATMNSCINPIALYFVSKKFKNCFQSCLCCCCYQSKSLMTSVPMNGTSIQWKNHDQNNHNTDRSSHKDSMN

[2] = target: Endothelin receptor, ET-A/ET-B (Homo sapiens) (UniProt P24530+P25101); assay: Ratio of binding affinity towards human endothelin receptor type A to human endothelin receptor type B (hETA to hETB); type: protein assay
[3] = Total drug exposure (5 mg/kg) when administered intravenously; type: ADME, organism-based; conditions: in vivo, iv
Procedure, shortened: (§1)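 Rats dosed at 5 mg/kg by intravenous injection and by oral gavage. Time course of plasma drug levels compared between the two routes to give half-life and AUC0-∞. Oral bioavailability F is calculated from the two routes.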

[4] = Total drug exposure (5 mg/kg) when administered orally; type: ADME, organism-based; conditions: in vivo, po; procedure, shortened: as §1
[5] = Oral bioavailability; type: ADME, organism-based; conditions: eutheria, in vivo; procedure, shortened: as §1
[6] = Half life (5 mg/kg) when administered intravenously; type: ADME, organism-based; conditions: in vivo, iv; procedure, shortened: as §1
[7] = Half life (5 mg/kg) when administered orally; type: ADME, organism-based; conditions: in vivo, po; procedure, shortened: as §1

Structure (SMILES)	IC50 [1]	IC50 (Endothelin-1 receptor)	Ratio [2]	AUC [3]	AUC [4]	bioavailability [5]	half-life [6]	half-life [7]
Cc1ccccc1C(NC(=O)CN1C[C@H](c2ccc3c(c2)OCO3)[C@@H](C(=O)O)[C@@H]1c1ccc(OCCOC(C)C)cc1)c1ccccc1C (stereo in doubt; form 1)			27200					
COCCOc1ccc([C@H]2[C@H](C(=O)O)[C@@H](c3ccc4c(c3)OCO4)CN2CC(=O)NC(c2ccccc2C)c2ccccc2C)cc1 (stereo in doubt; form 2)			16000					
COc1ccc([C@H]2[C@H](C(=O)O)[C@@H](c3ccc4c(c3)OCO4)CN2CC(=O)NC(Cc2ccccc2)c2ccccc2)cc1 (stereo partly specified)	47 nM	3.9 nM	0.08					
COCCOc1ccc([C@H]2[C@H](C(=O)O)[C@@H](c3ccc4c(c3)OCO4)CN2CC(=O)NC(c2ccccc2)C(C)(C)C)cc1 (stereo partly specified)	2.2 nM	488 nM	222					
CCc1ccccc1C(NC(=O)CN1C[C@H](c2ccc3c(c2)OCO3)[C@@H](C(=O)O)[C@@H]1c1ccc(OCCOC(C)C)cc1)c1ccccc1C (stereo partly specified)	3.3 nM	14300 nM	4320					
CC(C)OCCOc1ccc([C@H]2[C@H](C(=O)O)[C@@H](c3ccc4c(c3)OCO4)CN2CC(=O)NC(c2ccccc2)C(C)(C)C)cc1 (stereo partly specified)	0.71 nM	322 nM	454					
Cc1ccccc1C(NC(=O)CN1C[C@H](c2ccc3c(c2)OCO3)[C@@H](C(=O)O)[C@@H]1c1ccc(OCCOC(C)C)cc1)c1ccccc1C.O=C(O)C(F)(F)F (stereo in doubt; form 1)	1.9 nM	51700 nM		3030 ng·h/mL	730 ng·h/mL	24%	1.8 h	4.8 h
Cc1ccccc1C(NC(=O)CN1C[C@H](c2ccc3c(c2)OCO3)[C@@H](C(=O)O)[C@@H]1c1ccc(OCCOC(C)C)cc1)c1ccccc1C (stereo in doubt; form 2) [listing 1 of 2 here]			23400					
COc1ccc([C@H]2[C@H](C(=O)O)[C@@H](c3ccc4c(c3)OCO4)CN2CC(=O)NC2c3ccccc3-c3ccccc32)cc1	600 nM	1230 nM	2.05					
COc1ccc([C@H]2[C@H](C(=O)O)[C@@H](c3ccc4c(c3)OCO4)CN2CC(=O)NCC(c2ccccc2)c2ccccc2)cc1	108 nM	199 nM	1.84					
COCCOc1ccc([C@H]2[C@H](C(=O)O)[C@@H](c3ccc4c(c3)OCO4)CN2CC(=O)NC(c2ccccc2C)c2ccccc2C)cc1.O=C(O)C(F)(F)F (stereo in doubt; form 2)	1.7 nM	27000 nM		2500 ng·h/mL	200 ng·h/mL	8%	2.9 h	0.55 h
COc1ccc([C@H]2[C@H](C(=O)O)[C@@H](c3ccc4c(c3)OCO4)CN2CC(=O)NC(c2ccccc2)(c2ccccc2)c2ccccc2)cc1	744 nM	432 nM	0.58					
Cc1ccccc1C(NC(=O)CN1C[C@H](c2ccc3c(c2)OCO3)[C@@H](C(=O)O)[C@@H]1c1ccc(OCCOC(C)C)cc1)c1ccccc1C (stereo in doubt; form 2) [listing 2 of 2 here]	3.3 nM	77400 nM						

Second part, the compound after the results:

IC50 [1]	IC50 (Endothelin-1 receptor)	Ratio [2]	AUC [3]	AUC [4]	bioavailability [5]	half-life [6]	half-life [7]	Structure (SMILES)
31 nM	122 nM	3.94						COc1ccc([C@H]2[C@H](C(=O)O)[C@@H](c3ccc4c(c3)OCO4)CN2CC(=O)NC(c2ccccc2)c2cc(C)ccc2C)cc1 (stereo partly specified)
3.4 nM	13.6 nM	4						COc1ccc([C@H]2[C@H](C(=O)O)[C@@H](c3ccc4c(c3)OCO4)CN2CC(=O)NC(CC(C)C)c2ccccc2)cc1 (stereo partly specified)
5 nM	131 nM	26.2						COc1ccc([C@H]2[C@H](C(=O)O)[C@@H](c3ccc4c(c3)OCO4)CN2CC(=O)NC(CC(C)(C)C)c2ccccc2)cc1 (stereo partly specified)
6.1 nM	749 nM	123						CCc1ccccc1C(NC(=O)CN1C[C@H](c2ccc3c(c2)OCO3)[C@@H](C(=O)O)[C@@H]1c1ccc(OC)cc1)c1ccccc1C (stereo partly specified)
20 nM	5.5 nM	0.28						COc1ccc([C@H]2[C@H](C(=O)O)[C@@H](c3ccc4c(c3)OCO4)CN2CC(=O)NC(C)c2ccccc2)cc1 (stereo partly specified)
6.6 nM	100 nM	15.2						CCc1ccccc1C(NC(=O)CN1C[C@H](c2ccc3c(c2)OCO3)[C@@H](C(=O)O)[C@@H]1c1ccc(OC)cc1)c1ccccc1CC
1.7 nM	20600 nM							COCCOc1ccc([C@H]2[C@H](C(=O)O)[C@@H](c3ccc4c(c3)OCO4)CN2CC(=O)NC(c2ccccc2C)c2ccccc2C)cc1 (stereo in doubt; form 1) [listing 1 of 2 here]
		12100						COCCOc1ccc([C@H]2[C@H](C(=O)O)[C@@H](c3ccc4c(c3)OCO4)CN2CC(=O)NC(c2ccccc2C)c2ccccc2C)cc1 (stereo in doubt; form 1) [listing 2 of 2 here]
8.1 nM	45.9 nM	5.67						COc1ccc([C@H]2[C@H](C(=O)O)[C@@H](c3ccc4c(c3)OCO4)CN2CC(=O)NC(c2ccccc2)c2ccccc2)cc1
3.4 nM	63.5 nM	18.7						COc1ccc([C@H]2[C@H](C(=O)O)[C@@H](c3ccc4c(c3)OCO4)CN2CC(=O)NC(c2ccccc2)c2ccccc2C)cc1 (stereo partly specified)
1.1 nM	161 nM	146						COc1ccc([C@H]2[C@H](C(=O)O)[C@@H](c3ccc4c(c3)OCO4)CN2CC(=O)NC(c2ccccc2C)c2ccccc2C)cc1
1.1 nM	2.5 nM	2.27						CCC(CC)C(NC(=O)CN1C[C@H](c2ccc3c(c2)OCO3)[C@@H](C(=O)O)[C@@H]1c1ccc(OC)cc1)c1ccccc1 (stereo partly specified)
7.3 nM	3.7 nM	0.51						CCCC(NC(=O)CN1C[C@H](c2ccc3c(c2)OCO3)[C@@H](C(=O)O)[C@@H]1c1ccc(OC)cc1)c1ccccc1 (stereo partly specified)
2.6 nM	1 nM	0.38						CCC(NC(=O)CN1C[C@H](c2ccc3c(c2)OCO3)[C@@H](C(=O)O)[C@@H]1c1ccc(OC)cc1)c1ccccc1 (stereo partly specified)
2.1 nM	0.7 nM	0.33						COc1ccc([C@H]2[C@H](C(=O)O)[C@@H](c3ccc4c(c3)OCO4)CN2CC(=O)NC(c2ccccc2)C(C)C)cc1 (stereo partly specified)
18 nM	16 nM	0.89						COc1ccc([C@H]2[C@H](C(=O)O)[C@@H](c3ccc4c(c3)OCO4)CN2CC(=O)NC(C)c2ccccc2C)cc1 (stereo partly specified)
0.94 nM	8.8 nM	9.36						COc1ccc([C@H]2[C@H](C(=O)O)[C@@H](c3ccc4c(c3)OCO4)CN2CC(=O)NC(c2ccccc2)C(C)(C)C)cc1 (stereo partly specified)
5 nM	1.6 nM	0.32						CCCCC(NC(=O)CN1C[C@H](c2ccc3c(c2)OCO3)[C@@H](C(=O)O)[C@@H]1c1ccc(OC)cc1)c1ccccc1 (stereo partly specified)
